Reference: ChEMBL document CHEMBL2384906, “Biological activity, design, synthesis and structure activity relationship of some novel derivatives of curcumin containing sulfonamides” (Eur J Med Chem, 2013)
≈ marks a conversion by molar mass, not a printed value. Calls of active or inactive are those of the source. The calls are words filed in the database; no cut-off is given here.

Legend:
[1] = system: Bacillus cereus; assay: Antimicrobial activity against Bacillus cereus MTCC 7350 assessed as diameter of inhibition zone at 40 uM after 24 hrs by Kirby -Baur disc diffusion method; format: functional
Method in brief: (§1)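 Kirby-Bauer disc diffusion was used. Acetone stocks (160 µM) were serially doubled down to 80, 40 and 20 µM. 4 µL of each went onto 5 mm sterile paper discs, which were dried 30 min at 50 °C. Inoculum was 1.5 × 10⁸ CFU/mL diluted to 3 × 10² CFU/mL, and 50 µL was spread on Mueller-Hinton agar. After 24 h at 37 °C the inhibition-zone diameter was measured. Ciprofloxacin served as positive control.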

[2] = system: Curvularia lunata; assay: Antifungal activity against Curvularia lunata MTCC 581 assessed as zone of inhibition at 40 uM after 48 hrs by disc diffusion method; format: functional; details: MTCC 581, 48 h, read-out: IZ
Method in brief: (§2)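 Spores from 4-day potato dextrose agar cultures, suspended in sterile water at 1.5 × 10⁵ CFU/mL. 0.2 mL was spread on potato dextrose agar. 5 mm filter-paper discs soaked with test compound were laid on the lawn. Incubation was 48 h at 28 °C, then the inhibition zone was measured in mm. Fluconazole was the positive control and acetone the negative control.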

[3] = system: Trichoderma viride; assay: Antifungal activity against Trichoderma viride MTCC 1107 after 48 hrs; format: functional; details: MTCC 1107, 48 h
[4] = system: Aspergillus niger; assay: Antifungal activity against Aspergillus niger MTCC 1108 assessed as zone of inhibition at 20 uM after 48 hrs by disc diffusion method; format: functional; method in brief: as §2
[5] = system: Escherichia coli; assay: Antimicrobial activity against Escherichia coli ATCC 35218 assessed as diameter of inhibition zone at 40 uM after 24 hrs by Kirby -Baur disc diffusion method; format: functional; details: ATCC 35218, 24 h, read-out: DIZ; method in brief: as §1
[6] = system: Pseudomonas aeruginosa; assay: Antimicrobial activity against Pseudomonas aeruginosa ATCC 15499 after 24 hrs by broth micro serial dilution method; format: functional; details: ATCC 15499, 24 h
Method in brief: (§3)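 This was broth microdilution in autoclaved Mueller-Hinton broth. 150 µL of compound per well was serially diluted […], and 50 µL of test organism was added. Plates were incubated 24 h at 37 °C and optical density was read.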

[7] = system: Escherichia coli; assay: Antimicrobial activity against Escherichia coli ATCC 35218 after 24 hrs by broth micro serial dilution method; format: functional; details: ATCC 35218, 24 h; method in brief: as §3
[8] = system: Trichoderma viride; assay: Antifungal activity against Trichoderma viride MTCC 1107 assessed as zone of inhibition at 20 uM after 48 hrs by disc diffusion method; format: functional; method in brief: as §2
[9] = system: HepG2; assay: Cytotoxicity against human HepG2 cells after 24 hrs by MTT assay; format: functional, cell-based
Method in brief: (§4)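 The MTT assay seeded 5 × 10⁴ cells per well and grew them 24 h in RPMI 1640 with compound at 2.5–200 µM. Medium without cells was the blank and adriamycin the positive control. MTT was added for 4 h at 37 °C, formazan was solubilised, and absorbance was read at 570 nm. IC50 is the concentration that cuts viability 50% against untreated cells.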

[10] = system: Staphylococcus aureus; assay: Antimicrobial activity against Staphylococcus aureus ATCC 11632 after 24 hrs by broth micro serial dilution method; format: functional; details: ATCC 11632, 24 h; method in brief: as §3
[11] = system: Curvularia lunata; assay: Antifungal activity against Curvularia lunata MTCC 581 after 48 hrs; format: functional; details: MTCC 581, 48 h
[12] = system: Bacillus cereus; assay: Antimicrobial activity against Bacillus cereus MTCC 7350 assessed as diameter of inhibition zone at 80 uM after 24 hrs by Kirby -Baur disc diffusion method; format: functional; details: MTCC 7350, 24 h, read-out: DIZ; method in brief: as §1
[13] = system: Aspergillus flavus; assay: Antifungal activity against Aspergillus flavus MTCC 1021 after 48 hrs; format: functional
[14] = system: Staphylococcus aureus; assay: Antimicrobial activity against Staphylococcus aureus ATCC 11632 assessed as diameter of inhibition zone at 80 uM after 24 hrs by Kirby -Baur disc diffusion method; format: functional; details: ATCC 11632, 24 h, read-out: DIZ; method in brief: as §1
[15] = system: Bacillus cereus; assay: Antimicrobial activity against Bacillus cereus MTCC 7350 assessed as diameter of inhibition zone at 20 uM after 24 hrs by Kirby -Baur disc diffusion method; format: functional; method in brief: as §1
[16] = system: Pseudomonas aeruginosa; assay: Antimicrobial activity against Pseudomonas aeruginosa ATCC 15499 assessed as diameter of inhibition zone at 40 uM after 24 hrs by Kirby -Baur disc diffusion method; format: functional; method in brief: as §1
[17] = system: Aspergillus niger; assay: Antifungal activity against Aspergillus niger MTCC 1108 after 48 hrs; format: functional; details: MTCC 1108, 48 h
[18] = system: Staphylococcus aureus; assay: Antimicrobial activity against Staphylococcus aureus ATCC 11632 assessed as diameter of inhibition zone at 40 uM after 24 hrs by Kirby -Baur disc diffusion method; format: functional; details: ATCC 11632, 24 h, read-out: DIZ; method in brief: as §1
[19] = system: Salmonella typhi; assay: Antimicrobial activity against Salmonella typhi ATCC 23564 assessed as diameter of inhibition zone at 20 uM after 24 hrs by Kirby -Baur disc diffusion method; format: functional, Salmonella enterica subsp. enterica serovar Typhi; details: Salmonella enterica, ATCC 23564, 24 h; read-out: DIZ
[20] = system: Trichoderma viride; assay: Antifungal activity against Trichoderma viride MTCC 1107 assessed as zone of inhibition at 80 uM after 48 hrs by disc diffusion method; format: functional; details: MTCC 1107, 48 h, read-out: IZ; method in brief: as §2
[21] = system: Escherichia coli; assay: Antimicrobial activity against Escherichia coli ATCC 35218 assessed as diameter of inhibition zone at 80 uM after 24 hrs by Kirby -Baur disc diffusion method; format: functional; details: ATCC 35218, 24 h, read-out: DIZ; method in brief: as §1
[22] = system: Aspergillus niger; assay: Antifungal activity against Aspergillus niger MTCC 1108 assessed as zone of inhibition at 40 uM after 48 hrs by disc diffusion method; format: functional; details: MTCC 1108, 48 h, read-out: IZ; method in brief: as §2
[23] = system: Aspergillus flavus; assay: Antifungal activity against Aspergillus flavus MTCC 1021 assessed as zone of inhibition at 80 uM after 48 hrs by disc diffusion method; format: functional; method in brief: as §2
[24] = system: QG-56; assay: Cytotoxicity against human QG56 cells after 24 hrs by MTT assay; format: functional, cell-based; method in brief: as §4
[25] = system: HCT-116; assay: Cytotoxicity against human HCT116 cells after 24 hrs by MTT assay; format: functional, cell-based; method in brief: as §4
[26] = system: Curvularia lunata; assay: Antifungal activity against Curvularia lunata MTCC 581 assessed as zone of inhibition at 80 uM after 48 hrs by disc diffusion method; format: functional; details: MTCC 581, 48 h, read-out: IZ; method in brief: as §2
[27] = system: Salmonella typhi; assay: Antimicrobial activity against Salmonella typhi ATCC 23564 assessed as diameter of inhibition zone at 80 uM after 24 hrs by Kirby -Baur disc diffusion method; format: functional, Salmonella enterica subsp. enterica serovar Typhi; details: Salmonella enterica, ATCC 23564, 24 h; read-out: DIZ
[28] = system: Trichoderma viride; assay: Antifungal activity against Trichoderma viride MTCC 1107 assessed as zone of inhibition at 40 uM after 48 hrs by disc diffusion method; format: functional; details: MTCC 1107, 48 h, read-out: IZ; method in brief: as §2
[29] = system: Mus musculus; assay: Antiinflammatory activity in mouse assessed as inhibition of carrageenan-induced increase in paw volume at 200 mg/kg administered 1 hr prior to carrageenan challenge measured after 3 hrs relative to control; format: functional
Method in brief: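 Mice were fasted 2 h and placed in groups of five. Controls received saline i.p. Phenylbutazone was given at 100 mg/kg i.p., curcumin at 200 mg/kg i.p., and derivatives at 200 mg/kg. After 1 h, 0.1 mL of 1% carrageenan in saline was injected subplantar into the right hind paw. Paw volume was followed by plethysmometer for 3 h, and % inhibition was calculated as (Vc − Vt)/Vc × 100.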

[30] = system: Pseudomonas aeruginosa; assay: Antimicrobial activity against Pseudomonas aeruginosa ATCC 15499 assessed as diameter of inhibition zone at 20 uM after 24 hrs by Kirby -Baur disc diffusion method; format: functional; method in brief: as §1
[31] = system: Curvularia lunata; assay: Antifungal activity against Curvularia lunata MTCC 581 assessed as zone of inhibition at 20 uM after 48 hrs by disc diffusion method; format: functional; method in brief: as §2
[32] = system: Bacillus cereus; assay: Antimicrobial activity against Bacillus cereus MTCC 7350 after 24 hrs by broth micro serial dilution method; format: functional; details: MTCC 7350, 24 h; method in brief: as §3
[33] = system: Pseudomonas aeruginosa; assay: Antimicrobial activity against Pseudomonas aeruginosa ATCC 15499 assessed as diameter of inhibition zone at 80 uM after 24 hrs by Kirby -Baur disc diffusion method; format: functional; details: ATCC 15499, 24 h, read-out: DIZ; method in brief: as §1
[34] = system: Escherichia coli; assay: Antimicrobial activity against Escherichia coli ATCC 35218 assessed as diameter of inhibition zone at 20 uM after 24 hrs by Kirby -Baur disc diffusion method; format: functional; details: ATCC 35218, 24 h, read-out: DIZ; method in brief: as §1
[35] = system: Salmonella typhi; assay: Antimicrobial activity against Salmonella typhi ATCC 23564 assessed as diameter of inhibition zone at 40 uM after 24 hrs by Kirby -Baur disc diffusion method; format: functional, Salmonella enterica subsp. enterica serovar Typhi; details: Salmonella enterica, ATCC 23564, 24 h; read-out: DIZ
[36] = system: HeLa; assay: Cytotoxicity against human HeLa cells after 24 hrs by MTT assay; format: functional, cell-based; method in brief: as §4
[37] = system: Staphylococcus aureus; assay: Antimicrobial activity against Staphylococcus aureus ATCC 11632 assessed as diameter of inhibition zone at 20 uM after 24 hrs by Kirby -Baur disc diffusion method; format: functional; details: ATCC 11632, 24 h, read-out: DIZ; method in brief: as §1
[38] = system: Salmonella typhi; assay: Antimicrobial activity against Salmonella typhi ATCC 23564 after 24 hrs by broth micro serial dilution method; format: functional, Salmonella enterica subsp. enterica serovar Typhi; details: Salmonella enterica, ATCC 23564, 24 h
[39] = system: Aspergillus niger; assay: Antifungal activity against Aspergillus niger MTCC 1108 assessed as zone of inhibition at 80 uM after 48 hrs by disc diffusion method; format: functional; details: MTCC 1108, 48 h, read-out: IZ; method in brief: as §2

COc1cc(/C=C/C(O)=C/C(/C=C/c2ccc(O)c(OC)c2)=N/c2ccc(S(N)(=O)=O)cc2)ccc1O
diameter of the inhibition zone (DIZ) [1]: inactive
zone of inhibition at 40 µM [2]: 9 mm
MIC [3]: 80 µM (≈ 41.8 µg/mL)
inhibition zone (IZ) [4]: inactive
zone of inhibition at 40 µM [5]: 13 mm
MIC [6]: > 80 µM
MIC [7]: 40 µM (≈ 20.9 µg/mL)
inhibition zone (IZ) [8]: inactive
IC50 [9]: 50 µM
MIC [10]: 40 µM (≈ 20.9 µg/mL)
MIC [11]: 80 µM (≈ 41.8 µg/mL)
zone of inhibition at 80 µM [12]: 9 mm
MIC [13]: inactive
zone of inhibition at 80 µM [14]: 14 mm
diameter of the inhibition zone (DIZ) [15]: inactive
diameter of the inhibition zone (DIZ) [16]: inactive
MIC [17]: 40 µM (≈ 20.9 µg/mL)
zone of inhibition at 40 µM [18]: 13 mm
zone of inhibition at 20 µM [19]: 9 mm
zone of inhibition at 80 µM [20]: 11 mm
zone of inhibition at 80 µM [21]: 15 mm
zone of inhibition at 40 µM [22]: 9 mm
inhibition zone (IZ) [23]: inactive
IC50 [24]: 100 µM
IC50 [25]: 50 µM
zone of inhibition at 80 µM [26]: 12 mm
zone of inhibition at 80 µM [27]: 13 mm
zone of inhibition at 40 µM [28]: 10 mm
inhibition in vivo at 200 mg/kg [29]: 29%
diameter of the inhibition zone (DIZ) [30]: inactive
inhibition zone (IZ) [31]: inactive
MIC [32]: > 80 µM
zone of inhibition at 80 µM [33]: 11 mm
zone of inhibition at 20 µM [34]: 12 mm
zone of inhibition at 40 µM [35]: 11 mm
IC50 [36]: 100 µM
zone of inhibition at 20 µM [37]: 10 mm
MIC [38]: 40 µM (≈ 20.9 µg/mL)
zone of inhibition at 80 µM [39]: 11 mm
